Measurements published in PubChem BioAssay.
Results filed as inconclusive are left out. The source made the active and inactive calls.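 The calls were made as follows, unless noted: active = growth inhibition above 25% in both replicates, a cutoff set 3 SD above the mean; inconclusive = above 25% in only one replicate; inactive = the rest.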

Columns and labels:
[1] = OD615 S. cerevisiae growth inhibition, permissive medium, pilot counter-assay, permissive growth control for S. cerevisiae lifespan shortening project (AID 705); details: OD615, 24 h, at 10 µM, hits give high values
Method in brief: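 assay system = Saccharomyces cerevisiae strain carrying genetically modified DeaD replicative-lifespan system | technique = absorbance (optical density) at 615 nm | buffer or medium = permissive raffinose/galactose medium | timing = cells pre-grown 4 h, then 24 h compound exposure, 30 °C humidified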

[2] = Restrictive medium S. cerevisiae growth inhibition, OD615, pilot screen of yeast lifespan reduction project, restrictive growth control (AID 706;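 active = growth inhibition above a set limit, 3 SD over mean compound inhibition, in both replicates, cut at about 43% in these data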;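 also: modified DeaD lifespan yeast strain shifted to restrictive glucose medium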); details: OD615, 48 h, at 10 µM, hits give high values
Method in brief: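 System: modified S. cerevisiae. Buffer or medium: CSMM-D glucose medium. Incubation: 4 h pre-growth plus 48 h compound exposure, 30 °C. Detection: absorbance (optical density) measured at 615 nm.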

[3] = viability gain of MRP-1-high H69AR cells under doxorubicin, pilot screen, MRP-1 activator project, CellTiter-Glo, duplicate (AID 807;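 active = viability increase at or above a cutoff of the median across tested compounds plus 3 SD, cut at about 8.5% in these data, passing the limit was not always enough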;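 also: compound pretreatment 18-22 h then 72 h combined with doxorubicin; 0% = doxorubicin alone and 100% = vehicle without doxorubicin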); details: H69AR viability with doxorubicin, CellTiter-Glo luminescence; at 10 µM; hits give high values
[4] = growth suppression of beta-catenin knockout HCT116, pilot screen, human colon tumor cells (AID 823;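 active = cell viability at or below a set limit in both duplicate runs, the limit being the all-compound median minus 4 SD, cut at about 23% in these data, passing the limit was not always enough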;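 also: 0% = wells killed by 20 µM Hyamine and 100% = untreated DMSO cell wells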); details: CellTiter-Glo, 60 h, at 10 µM, hits give low values
[5] = growth suppression of PTEN-deleted HCT116, pilot screen, cell-based, HCT116 clonal line, CellTiter-Glo (AID 824;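 active = viability at or below 27.92% in each of two runs, the all-compound median minus 4 SD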;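 also: 0% = 20 µM Hyamine control and 100% = vehicle cell control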); details: 60 h, at 10 µM, hits give low values
[6] = inhibitors of the yeast RAM network, pilot screen, dse1pr::URA3 reporter, 5-FOA selection (AID 869;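 active = inhibition over a set limit, the all-compound mean plus 3 SD, in both replicate runs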;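 also: 0% = DMSO wells with no growth and 100% = 10 µM 1-NA-PP1 with full growth; RAM network block rescues cells from 5-FOA so hits raise OD615 growth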); details: S. cerevisiae dse1pr::URA3 5-FOA growth, OD615, 2 d; at 10 µM; hits give high values; strain carries analog-sensitive mutant Cbk1 kinase
[7] = RAM signaling pathway blockade in yeast – S. cerevisiae, Pdr1DBD-CYC8 efflux-inhibited sensitized strain, primary screen (AID 1298;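 active = RAM network inhibition above 8.4% in each of two replicates, 3 SD over the compound average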;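 also: 0% = DMSO untreated cells without growth and 100% = 10 µM 1-NA-PP1 full growth; higher means more yeast growth rescued from 5-FOA killing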); details: S. cerevisiae cbk1-as DSE1-URA3 strain, 5-FOA growth OD615, 2 d; at 50 µM; hits give high values

COc1ccc(Cl)cc1Nc1nc(N2CCCC2)nc(N2CCCC2)n1
inactive: growth inhibition [1] 2.74% | growth inhibition [2] 2.22% | viability increase [3] 0.95% | viability [4] 95.5% | viability [5] 93.3% | inhibition [6] 0.095% | RAM network inhibition [7] 6.43%

COc1cccc(C2NC(=O)NC(C)=C2C(=O)Nc2cc(OC)ccc2OC)c1 (stereo unspecified)
inactive: growth inhibition [1] -7.14% | growth inhibition [2] 0.605% | viability increase [3] -0.51% | viability [4] 95.2% | viability [5] 94.9% | inhibition [6] 1.15% | RAM network inhibition [7] 5.92%

O=S(=O)(c1cccs1)n1nnc2ccccc21
inactive: growth inhibition [1] -1.66% | growth inhibition [2] -8.55% | viability increase [3] -0.18% | viability [4] 103% | viability [5] 105% | inhibition [6] 1.33% | RAM network inhibition [7] 0.48%

CCCCOC(=O)Nc1ccc(N2CCOCC2)cc1
inactive: growth inhibition [1] -0.54% | growth inhibition [2] 2.39% | viability increase [3] -0.38% | viability [4] 98.2% | viability [5] 102% | inhibition [6] 1.28% | RAM network inhibition [7] 4.87%

COc1ccc(OC)c(N(CC(=O)O)S(=O)(=O)c2ccc(OC)c(OC)c2)c1
inactive: growth inhibition [1] -2.7% | growth inhibition [2] -11.1% | viability increase [3] -0.41% | viability [4] 98.9% | viability [5] 94% | inhibition [6] 2.03% | RAM network inhibition [7] 4.23%

CC(C)N1C(=O)CCC1C(=O)N1CCC(Cc2ccccc2)CC1 (stereo unspecified)
inactive: growth inhibition [1] -8.06% | growth inhibition [2] 0.645% | viability increase [3] 1.19% | viability [4] 102% | viability [5] 95.3% | inhibition [6] 1.92% | RAM network inhibition [7] 2.34%

CCn1c2ccccc2c2nnc(SCc3cc(=O)n4ccsc4n3)nc21
inactive: growth inhibition [1] -8.94% | growth inhibition [2] 8.05% | viability increase [3] -2.35% | viability [4] 93.5% | viability [5] 86.3% | inhibition [6] 1.52% | RAM network inhibition [7] 8.94%

Clc1ccc(-c2nnn(Cc3nc4ccccc4s3)n2)cc1
inactive: growth inhibition [1] -2.44% | growth inhibition [2] -17.7% | viability increase [3] -2.27% | viability [4] 92.6% | viability [5] 96.6% | inhibition [6] 0.615% | RAM network inhibition [7] 2.46%

CCC(=O)Nc1cccc(-c2nnc(SCC(=O)c3ccccc3)n2C)c1
inactive: growth inhibition [1] 0.325% | viability increase [3] -1.76% | viability [4] 91.7% | viability [5] 92.6% | inhibition [6] 0% | RAM network inhibition [7] 4.95%
active: growth inhibition [2] 45.9%

CCOC(=O)CSC1=C(C#N)C(c2ccccc2Cl)C(C(=O)OC)C(=O)N1 (stereo unspecified)
inactive: growth inhibition [1] -8.45% | growth inhibition [2] -0.68% | viability increase [3] -0.9% | viability [4] 90.3% | viability [5] 91.8% | inhibition [6] 0.14% | RAM network inhibition [7] 2.05%

CCSc1nc2c(c(=O)n1-c1ccc(F)cc1)SCC2
inactive: growth inhibition [1] -7.3% | growth inhibition [2] -6.39% | viability increase [3] -2.75% | viability [4] 89.2% | viability [5] 94.2% | inhibition [6] 1.18% | RAM network inhibition [7] -0.35%

CC1(C)CC(=O)C(C=NCCN2CCN(C(=O)CC3CCCC3)CC2)=C(O)C1
inactive: growth inhibition [1] -24.8% | growth inhibition [2] -8.86% | viability increase [3] -1.93% | viability [4] 96.9% | viability [5] 95.2% | inhibition [6] 1.25% | RAM network inhibition [7] 7.49%

O=C(OC1CCCCC1)c1ccc(NC(=O)c2ccco2)cc1
inactive: growth inhibition [1] -1.26% | growth inhibition [2] -7.55% | viability increase [3] -2.73% | viability [4] 70.1% | viability [5] 77.5% | inhibition [6] 0.87% | RAM network inhibition [7] 2.81%

CCC(C#CCN1CCCCC1)(CC)OCCC#N
inactive: growth inhibition [1] -4.58% | growth inhibition [2] -9.71% | viability increase [3] -1.94% | viability [4] 102% | viability [5] 97.6% | inhibition [6] 0.79% | RAM network inhibition [7] 4.07%

CNc1nc(-c2ccc(Cl)cc2)cs1
inactive: growth inhibition [1] -5.83% | growth inhibition [2] -22.5% | viability increase [3] 0.42% | viability [4] 92.1% | viability [5] 87.8% | inhibition [6] 0.94% | RAM network inhibition [7] 0.43%

O=C(NC1CCCc2ccccc21)C1CCN(C(=O)c2sccc2-n2cccc2)CC1 (stereo unspecified)
inactive: growth inhibition [1] -5.99% | growth inhibition [2] -8.89% | viability increase [3] -4.24% | viability [4] 84.7% | viability [5] 78.7% | inhibition [6] -0.305% | RAM network inhibition [7] 4.28%

CCOc1ccc(C(=O)Nc2c3c(nn2-c2ccc(C)cc2)CS(=O)C3)cc1OCC (stereo unspecified)
inactive: growth inhibition [1] 2.17% | growth inhibition [2] -3.32% | viability increase [3] -1.84% | viability [4] 97.6% | viability [5] 104% | inhibition [6] 2.23% | RAM network inhibition [7] 8.77%

O=C(NCc1ccccc1)c1cc(S(=O)(=O)N2CCOCC2)ccc1F
inactive: growth inhibition [1] -3.95% | growth inhibition [2] -30.7% | viability increase [3] 0.27% | viability [4] 94.7% | viability [5] 93% | inhibition [6] 3.29% | RAM network inhibition [7] 3.42%

O=C(c1ccccc1)c1ccc(OC(=O)N2CCOCC2)cc1
inactive: growth inhibition [1] -7.92% | growth inhibition [2] 4.65% | viability increase [3] 1.36% | viability [4] 109% | viability [5] 90.7% | inhibition [6] 1.49% | RAM network inhibition [7] 8.53%

CC(CCCC(C)(C)O)NCCO (stereo unspecified)
inactive: growth inhibition [1] -9.36% | growth inhibition [2] -4.3% | viability increase [3] 1.25% | viability [4] 102% | viability [5] 106% | inhibition [6] 2.67% | RAM network inhibition [7] -0.17%

Cc1ccc(-c2nn3c(C)nnc3s2)cc1NC(=O)c1ccco1
inactive: growth inhibition [1] 3.94% | growth inhibition [2] 25.2% | viability increase [3] -5.34% | viability [4] 113% | viability [5] 103% | inhibition [6] 2.53% | RAM network inhibition [7] 1.06%

c1ccc(-c2csc3nnc(SCc4ccc5c(c4)OCO5)n23)cc1
inactive: growth inhibition [1] 22.1% | viability increase [3] -2.01% | viability [4] 93.2% | viability [5] 82.7% | inhibition [6] 0.87% | RAM network inhibition [7] 3.09%
active: growth inhibition [2] 64.5%

O=C(O)CC1Sc2ccccc2NC1=O (stereo unspecified)
inactive: growth inhibition [1] -7.26% | growth inhibition [2] 0.575% | viability increase [3] -1.79% | viability [4] 90.2% | viability [5] 96% | inhibition [6] 1.49% | RAM network inhibition [7] 4.47%

Cc1cc(-c2c(C)n([O-])c(C)c(C)[n+]2=O)ccc1F
inactive: growth inhibition [1] -10.8% | growth inhibition [2] -3.75% | viability increase [3] 0.1% | viability [4] 102% | viability [5] 98.2% | inhibition [6] 1.03% | RAM network inhibition [7] 0.32%

COC(=O)C(C)NC(=O)C1CCCN1S(=O)(=O)c1cc(C)c(Cl)cc1C (stereo unspecified)
inactive: growth inhibition [1] -5.19% | growth inhibition [2] -6.72% | viability increase [3] -1.54% | viability [4] 93.8% | viability [5] 94.9% | inhibition [6] 0.935% | RAM network inhibition [7] 0.4%

OC(COc1ccc(Cl)c2ccccc12)CN1CCN(c2ccccn2)CC1 (stereo unspecified)
inactive: growth inhibition [1] -5.89% | growth inhibition [2] -11.6% | viability increase [3] -3.19% | viability [4] 94.9% | viability [5] 95.2% | inhibition [6] -0.275% | RAM network inhibition [7] 4.46%

CCCn1c(CN(Cc2ccccc2)Cc2ccccc2)nc2c1c(=O)n(C)c(=O)n2C
inactive: growth inhibition [1] -1.94% | growth inhibition [2] -8.84% | viability increase [3] 0.21% | viability [4] 69.2% | viability [5] 59.7% | inhibition [6] 1.22% | RAM network inhibition [7] 8.87%

COc1ccc(S(=O)(=O)Cc2ccc(C(=O)N3CCc4ccccc4C3)o2)cc1
inactive: growth inhibition [1] -5.74% | growth inhibition [2] -5.21% | viability increase [3] -0.44% | viability [4] 92.7% | viability [5] 94.1% | inhibition [6] 0.315% | RAM network inhibition [7] 7.28%

CCCNC(=O)NCCc1c(C)[nH]c2ccccc12
inactive: growth inhibition [1] 4.3% | growth inhibition [2] -9.91% | viability increase [3] -3.16% | viability [4] 99.8% | viability [5] 99% | inhibition [6] 1.35% | RAM network inhibition [7] 1.69%

CC(=O)N1CCc2c(sc(NC(=O)C3CC3)c2-c2nc3ccccc3s2)C1
inactive: growth inhibition [1] 0.95% | growth inhibition [2] -2.89% | viability increase [3] -3.03% | viability [4] 65.4% | viability [5] 63.4% | inhibition [6] 1.99% | RAM network inhibition [7] 4.93%

COc1cccc(N2CCN(C(=O)c3ccc4nc(N5CCCCC5)sc4c3)CC2)c1
inactive: growth inhibition [1] -4.55% | growth inhibition [2] 3.63% | viability increase [3] 0.85% | viability [4] 89.1% | viability [5] 79.2% | inhibition [6] 0.805% | RAM network inhibition [7] 6.67%

Cc1ccc(CNC(=O)c2cc3c(-c4ccc(Cl)cc4)nn(C)c3s2)o1
inactive: growth inhibition [1] -7.97% | growth inhibition [2] -5.61% | viability increase [3] -6.4% | viability [4] 53.9% | viability [5] 48.7% | inhibition [6] 3.25% | RAM network inhibition [7] 2.13%

CC(=O)c1ccc(OCC(O)COc2ccc(C(C)=O)cc2)cc1
inactive: growth inhibition [1] -2.04% | growth inhibition [2] -4.87% | viability increase [3] 0.11% | viability [4] 96.2% | viability [5] 94.7% | inhibition [6] 1.22% | RAM network inhibition [7] 0.16%
